# From PubChem BioAssay AID504412 (Broad Institute, 2011)
# The source made the active and inactive calls.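 Rule for the calls: active = activation of at least 10% at the 50 µM dose, scaled between neutral and positive controls; inactive = the rest.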
# Test: inducers of mitochondrial cyt c release – biochemical, isolated mitochondria, cytochrome c ELISA, dry powder, orthogonal assay for A1 inhibitor project, confirmation (AID 504412)
# Conditions: CHL-1 A1-2A-BIM mitochondria, stronger effect = higher value
# Summary of the method: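 Test system: Mitochondria isolated from A1-2A-BIM construct-expressing CHL-1 cells | Buffer or medium: Trehalose AT buffer, pH 7.7, 80 mM KCl | Timing: Compound treatment 30 min, 30 °C | Measured by: Cytochrome c ELISA, A450 with 540 nm correction | Controls: DMSO low, DMSO with tBid high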
compound,measurement,setting,value
Cn1c(=O)c([N+](=O)[O-])c(Cl)c2ccccc21,activation,at 50 µM,25.6% (active)
same,activation,"cytochrome c release, at 10 µM",10.1%
